Assay results reported in article PMC10461461 (Protein Science : A Publication of the Protein Society, 2023).
Marks after values point to notes of the source that are not given here. Where no end group is shown, it is not given here.

What was measured:
[1] = pH at which 50% of peptides are in the α-helical membrane inserted state; ref Vasquez-Montes et al. (2018); cited from earlier work
[2] = Tryptophan fluorescence emission maximum; type: physicochemical; details: POPC LUVs, pH 8.0 and pH 4.0, Trp fluorescence
[3] = Solubility in aqueous buffer; type: physicochemical; details: peptides solubilized to 20 μM in 5 mM sodium phosphate pH 8.0
HSC3 cells = assay: Lactate dehydrogenase release assay; type: cell-based, human; details: 10 μM, 1 h, pH 7.4, 5.5 or 5.0, mean ± S.D., n = 3
[4] = system: HSC3 cells expressing PTPRJ ectopically; assay: Cell viability assay; type: cell-based, human; details: 72 h recovery, MTT, n = 9
Method in brief: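 HSC3 cells engineered to express wild-type PTPRJ, grown in high-glucose DMEM with 10% FBS at 37°C and 5% CO₂, seeded at 5000 cells/well overnight. Peptide in serum-free medium for 5 min at 37°C. Medium then acidified to target pH with citric acid-buffered medium (pH 2.0) for 10 min. Cells washed, then 72 h recovery in complete DMEM. MTT read-out, normalized to medium-only pH 7.4 cells. […]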

[5] = system: EGFR phosphorylation (Tyr-1068 and Tyr-1173) in HSC3 cells expressing wild-type PTPRJ; assay: EGFR Tyr phosphorylation level by immunoblotting; type: cell-based, human; details: 10 μM, 10 min, indicated pHs (7.4, 5.5, 5.0), then EGF
Method in brief: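 HSC3 cells engineered to express wild-type PTPRJ, seeded and grown overnight, then serum-starved 2 h. Peptide in serum-free medium for 5 min at 37°C; medium acidified with citrate-buffered medium (pH 2.0) to reach final 10 μM; 10 min at 37°C; then EGF 10 ng/mL for 10 min. Lysates immunoblotted for pY1068, pY1173 and total EGFR; chemiluminescence; densitometric phospho/total ratio, mean values.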

[6] = system: HSC3 cells ectopically expressing PTPRJ; assay: Wound healing scratch assay; type: cell-based, human; details: 10 μM, 10 min, n = 8-11
Method in brief: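 PTPRJ-expressing HSC3 monolayers, confluent at 24 h, serum-starved 2 h. Peptide added in serum-free medium at pH 7.4 (5 min, 37°C), then pH lowered with citrate-buffered medium (pH 2.0) to reach final concentration; 10 min exposure. Monolayer scratched, then complete medium with EGF 50 ng/mL, 37°C, 10 h. Closure taken as percent area change from start to end, normalized to cells treated at pH 7.4.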

[7] = system: EGFR phosphorylation (Tyr-1068 and Tyr-1173) in HSC3 cells expressing wild-type PTPRJ; details: 10 μM, 1-h treatment; ref Bloch et al., 2019; cited from earlier work
[8] = system: HSC3 cells ectopically expressing PTPRJ; details: 10 μM, 1-h treatment; ref Bloch et al., 2019; cited from earlier work

Sequence: AAEQNPIYWARYDWLFTTGLLLLDLALLVDADEGG [pHLIP(P20G)]
- pK50 [1]: 7.2 ^b

Sequence: AAEQNPIYWARYDWLFTTPLLLLDLALLVDADEGG [pHLIP(WT‐Ala)]
- pK50 [1]: 6.1 ^b

Sequence: DDDDDDTTLLLLS DIGA IMWVSLVDLIADADEG [hybrid1]
- partitioning into the lipid bilayer [2]: does not partition into the lipid bilayer

Sequence: DDTTLLLLSEIGAGMWVSLVELIADADEG [hybrid7]
- solubility in aqueous buffer [3]: readily soluble in aqueous buffer
- release of LDH (membrane integrity) (HSC3 cells): Neither hybrid7 nor low pH treatment causes a significant release of LDH
- cell viability ([4]; pH 5.5, 10 μM, 10 min treatment): 20%

Sequence: DDTTLLLLSEIGLGMWVSLVELIADADEG [hybrid7‐control]
- change in EGFR phosphorylation level [5]: no changes in phosphorylation level
- decrease / inhibition in cell migration (wound closure) ([6]; pH 5.0, EGF 50 ng/mL 10 h): 30%
- effect on cell migration (wound closure) ([6]; pH 5.5, EGF 50 ng/mL 10 h): does not result in any effect
- effect on cell viability ([4]; pH 7.4 or 5.5, 10 min treatment): had no effect at either high or acidic pH

Sequence: KKTTLLLL S SIG A IMW V SLVCLIAVKGSNKK [RJbinder]
- decrease in phosphorylation at Tyr-1068 and Tyr-117 [7]: 20%–30%
- decrease in cell migration [8]: 20%
